Active and inactive are the calls of the source. The calls are words filed in the database; no cut-off is given here.
Experiments:
NCI-H460 [1] = assay: Induction of apoptosis in human NCI-H460 cells assessed as conversion of cleaved PRAP protein to fragment at 100 nmol/L incubated for 48 hrs by westernblot analysis; assay type: functional, cell-based
Outline: (§1)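 Exponentially growing NCI-H460 cells treated with compound or DMSO control for 24 or 48 h, then harvested. Cleaved PARP fragment detected by Western blot.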

HCT-116 [2] = assay: Antitumor activity against human HCT-116 cells xenografted in BomTac:NMRI-Foxn1nu mouse assessed as T/C at 25 mg/kg, po administered twice a week upto 6 weeks relative to control; assay type: functional
Outline: (§2)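 Female nude mice bore s.c. HCT 116 (2×10^6 cells), NCI-H460 (1×10^6 cells) or serially transplanted CXB1 tumor pieces. At ~50–100 mm³, mice were randomized into groups of 10 and dosed i.v. (0.1 N HCl/saline) or by gavage (0.5% hydroxyethyl-cellulose) at 10 mL/kg. Calipers read thrice weekly, volume = length×width²×π/6. T/C from median volumes on the last day.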

Granta-519 = assay: Antimitotic activity against human Granta-519 cells assessed as inhibition of cell proliferation incubated for 72 hrs by Alamar blue based fluorescence spectrophotometric analysis; assay type: functional; settings: Granta-519, 72 h
Outline: (§3)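 Cancer cell lines were cultured per supplier instructions and exposed to various inhibitor concentrations for 72 h. Growth was read as Alamar blue conversion by fluorescence. EC50 (50% growth inhibition) was extrapolated from the dose-response curve fit.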

Mus musculus = assay: Antitumor against human CXB1 cells xenografted in BomTac:NMRI-Foxn1nu mouse assessed as suppression in tumor growth at 15 mg/kg, iv administered once a week on consecutive days; assay type: functional, organism-based; settings: CXB1 cell, in the assay text read “twice a week” for “once a week”; outline: as §2
[3] = AUC (0 to infinity) in BomTac:NMRI-Foxn1nu mouse at 35 mg/kg, iv by HPLC-MS/MS analysis; assay type: ADME, organism-based; settings: in vivo
Outline: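 Single i.v. dose: male Wistar rats (n=4) by 5-min infusion, female nude mice (n=3). EDTA plasma was sampled at various times and extracted with internal standard, NaOH, methanol/formic acid and acetonitrile. Analysis by LC-MS/MS (ESI+, C18, ammonium acetate pH 4.0/acetonitrile gradient). Noncompartmental parameters; AUC by trapezoidal rule.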

[4] = Oral bioavailability in BomTac:NMRI-Foxn1nu mouse at 50 mg/kg by HPLC-MS/MS analysis; assay type: ADME, organism-based; settings: in vivo
Outline: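 Single oral gavage of BI 6727 suspended in 0.5% hydroxyethyl-cellulose (10 mL/kg) to female nude mice or male Wistar rats. EDTA plasma levels measured over time by HPLC-MS/MS with internal standard. AUC0-24 by trapezoidal rule. Parameters from noncompartmental analysis.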

HCT-116 [5] = assay: Antimitotic activity against human HCT-116 cells assessed as inhibition of cell proliferation incubated for 72 hrs by Alamar blue based fluorescence spectrophotometric analysis; assay type: functional; settings: HCT-116, 72 h; outline: as §3
NCI-H460 [6] = assay: Induction of apoptosis in human NCI-H460 cells assessed as cleaved PRAP fragment level at 100 nmol/L incubated for 24 hrs by westernblot analysis; assay type: functional, cell-based; outline: as §1
HCT-116 [7] = assay: Antitumor activity against human HCT-116 cells xenografted in BomTac:NMRI-Foxn1nu mouse assessed as T/C at 25 mg/kg, iv administered twice a week upto 6 weeks relative to control; assay type: functional; outline: as §2
[8] = Half life in BomTac:NMRI-Foxn1nu mouse at 35 mg/kg, iv by HPLC-MS/MS analysis; assay type: ADME, organism-based; settings: in vivo
Outline: (§4)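 Female nude mice, n = 3, single i.v. dose (vehicle 0.1 N HCl diluted with 0.9% NaCl, 10 mL/kg). BI 6727 measured in EDTA plasma at several times by HPLC-MS/MS with internal standard. Parameters came from noncompartmental analysis. Terminal half-life was taken from the last two time points after i.v. dosing.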

NCI-H460 [9] = assay: Antimitotic activity against human NCI-H460 cells assessed as G2-M arrest with apoptosis at 100 nmol/L incubated for 24 hrs by PI staining based flow cytometric analysis; assay type: functional, cell-based
Outline: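 Log-phase NCI-H460 cells were treated with 0.1% DMSO or inhibitor (dose series for 24 h; 100 nmol/L time course at 0, 24, 48, 72 h). Cells were fixed in 80% ethanol, permeabilized with 0.25% Triton X-100 for 5 min, then given 0.1% RNase plus 10 µg/mL propidium iodide for 20 min at RT. DNA content was read by flow cytometry.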

HCT-116 [10] = assay: Antitumor activity against human HCT-116 cells xenografted in BomTac:NMRI-Foxn1nu mouse assessed as the number of apoptotic cells in large intestine at 40 mg/kg, iv; assay type: functional, organism-based
Outline: (§5)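 Female nude mice bore s.c. HCT 116 tumors (~200 mm³) and received a single i.v. 40 mg/kg dose or vehicle (n=3 per group per time). Tumor, small intestine and large intestine were taken at 6, 24 and 48 h. Frozen sections were stained for pSer10 histone H3 (immunoperoxidase) or by TUNEL. Positive area was calculated as % of tumor cell area; Student's t test.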

HCT-116 [11] = assay: Antitumor activity against human HCT-116 cells xenografted in BomTac:NMRI-Foxn1nu mouse assessed as T/C at 20 mg/kg, iv administered once a week upto 6 weeks relative to control; assay type: functional; outline: as §2
NCI-H460 [12] = assay: Antimitotic activity against human NCI-H460 cells assessed as inhibition of cell proliferation incubated for 72 hrs by Alamar blue based fluorescence spectrophotometric analysis; assay type: functional; settings: NCI-H460, 72 h; outline: as §3
HCT-116 [13] = assay: Antitumor activity against human HCT-116 cells xenografted in BomTac:NMRI-Foxn1nu mouse assessed as the number of apoptotic cells in small intestine at 40 mg/kg, iv; assay type: functional, organism-based; outline: as §5
NCI-H460 [14] = assay: Antitumor activity against human NCI-H460 cells xenografted in BomTac:NMRI-Foxn1nu mouse assessed as T/C at 70 mg/kg, po administered once a week upto 6 weeks relative to control; assay type: functional; outline: as §2
[15] = AUC (0 to 24 hrs) in human HCT-116 cells xenografted in BomTac:NMRI-Foxn1nu mouse at 25 mg/kg, po administered twice a week upto 6 weeks by HPLC-MS/MS analysis; assay type: ADME, organism-based; settings: in vivo, 1008 h
[16] = Cmax in BomTac:NMRI-Foxn1nu mouse at 35 mg/kg, iv by HPLC-MS/MS analysis; assay type: ADME, organism-based; settings: in vivo; outline: as §4
HCT-116 [17] = assay: Antitumor activity against human HCT-116 cells xenografted in BomTac:NMRI-Foxn1nu mouse assessed as tumor regression at 20 mg/kg, iv administered twice a week on consecutive days; assay type: functional, organism-based; outline: as §2
BRO melanoma cell line = assay: Antimitotic activity against human BRO melanoma cell line assessed as inhibition of cell proliferation incubated for 72 hrs by Alamar blue based fluorescence spectrophotometric analysis; assay type: functional
HCT-116 [18] = assay: Antitumor activity against human HCT-116 cells xenografted in BomTac:NMRI-Foxn1nu mouse assessed as T/C at 7 mg/kg, po administered daily upto 6 weeks relative to control; assay type: functional; outline: as §2
[19] = AUC (0 to 24 hrs) in human HCT-116 cells xenografted in BomTac:NMRI-Foxn1nu mouse at 15 mg/kg, iv administered twice a week upto 6 weeks by HPLC-MS/MS analysis; assay type: ADME, organism-based; settings: in vivo, 1008 h
HCT-116 [20] = assay: Antitumor activity against human HCT-116 cells xenografted in BomTac:NMRI-Foxn1nu mouse assessed as tumor regression at 25 mg/kg, iv administered twice a week on consecutive days; assay type: functional, organism-based; outline: as §2

In the case of CC[C@@H]1C(=O)N(C)c2cnc(Nc3ccc(C(=O)N[C@H]4CC[C@H](N5CCN(CC6CC6)CC5)CC4)cc3OC)nc2N1C(C)C [VOLASERTIB], the Activity (NCI-H460 [1]) is reported as “Active”, the T/C (HCT-116 [2]) is reported as 2% and the EC50 (Granta-519) is reported as 15 nM. For the same compound, the Activity (Mus musculus) was “Active”, the AUC(0-inf) [3] was 100 µM·h and the bioavailability [4] was 41%. The EC50 (HCT-116 [5]) was 23 nM, the Activity (NCI-H460 [6]) was “Active” and the T/C (HCT-116 [7]) was 0.3%. The half-life [8] was 46 h, the Activity (NCI-H460 [9]) was “Active” and the Activity (HCT-116 [10]) was “inactive”. For the same compound, the T/C (HCT-116 [11]) was 9%, the EC50 (NCI-H460 [12]) was 21 nM and the Activity (HCT-116 [13]) was “inactive”. For the same compound, the T/C (NCI-H460 [14]) was 20%, the AUC [15] was 43 µM·h and the Cmax [16] was 7.1 µM. For the same compound, the Activity (HCT-116 [17]) was “Active”, the EC50 (BRO melanoma cell line) was 11 nM and the T/C (HCT-116 [18]) was 3%. For the same compound, the AUC [19] was 37 µM·h and the Activity (HCT-116 [20]) was “Active”.

— ChEMBL document CHEMBL5661977, “BI 6727, a Polo-like kinase inhibitor with improved pharmacokinetic profile and broad antitumor activity” (Clin Cancer Res, 2009)
